# Assay results pooled from the literature.
# PFF0160c E182D: Dihydroorotate dehydrogenase (quinone), mitochondrial (PFF0160c, Plasmodium falciparum, UniProt Q08210, E182D)
# PROC: Vitamin K-dependent protein C (PROC, Homo sapiens, UniProt P04070)
# PFF0160c: Dihydroorotate dehydrogenase (quinone), mitochondrial (PFF0160c, Plasmodium falciparum, UniProt Q08210)
# OPRK1: Kappa-type opioid receptor (OPRK1, Homo sapiens, UniProt P41145)
Structure (SMILES),target,observed,mode,technique,IC50
CC1CN(Cc2ccc(-c3ccc(C(=O)NCC4CCCO4)cn3)cc2)CC(C)O1 (stereo not shown),PFF0160c E182D,enzyme activity,inhibitor,absorbance,3280 nM
CC[C@H]1NC(=O)[C@@H]2CSC(=N2)[C@H](Cc2ccccc2)N(C)C(=O)[C@@H]2CCCN2C(=O)[C@H](C(C)C)N(C)C(=O)[C@H](Cc2ccccc2)OC(=O)[C@H](C)[C@@H](C)NC(=O)[C@@H]([C@@H](C)O)NC(=O)[C@@H](CC(C)C)N(C)C(=O)[C@@H]2CSC1=N2,PROC,enzyme activity,inhibitor,,62000 nM
Cc1c(Cc2ccc(C(F)(F)F)cc2F)c[nH]c1C(=O)NC(C)c1nc[nH]n1 (stereo not shown),PFF0160c,enzyme activity,inhibitor,absorbance,350 nM
COc1cc(Nc2ncc(F)c(Nc3ccc4c(n3)NC(=O)C(C)(C)O4)n2)cc(OC)c1OC,"cGMP-specific 3',5'-cyclic phosphodiesterase (PDE5A, Homo sapiens, UniProt O76074)",enzyme activity,inhibitor,,316 nM
CCOC(=O)c1ccc(OC(=O)CCCCCN=C(N)N)cc1,PROC,enzyme activity,inhibitor,,1400 nM
Cc1c(Cc2ccc(F)c(F)c2)c[nH]c1C(=O)NC(C)c1nc[nH]n1 (stereo not shown),PFF0160c,enzyme activity,inhibitor,absorbance,> 100000 nM
Cc1noc2nc(C(F)(F)F)nc(Nc3ccc(C(F)(F)F)cc3)c12,PFF0160c,enzyme activity,inhibitor,absorbance,610 nM
Cc1c(C2(c3ccc(C(F)F)nc3)CC2)c[nH]c1C(=O)NC(C)c1nc[nH]n1 (stereo not shown),PFF0160c,enzyme activity,inhibitor,absorbance,> 30000 nM
Cc1noc2nc(C(F)(F)F)nc(NC3Cc4cc(F)c(F)cc4C3)c12,PFF0160c,enzyme activity,inhibitor,absorbance,110 nM
Cc1ccc(O)c([C@H](CCN(C(C)C)C(C)C)c2ccccc2)c1,OPRK1,ligand displacement,,radioligand,6710 nM
Cc1nc(C(C)NC(=O)c2[nH]cc(Cc3ccc(C(F)(F)F)nc3)c2C)c[nH]1 (stereo not shown),PFF0160c,enzyme activity,inhibitor,absorbance,1300 nM
Cc1nc(NC2CCc3cc(Br)ccc3C2)c2c(C)noc2n1 (stereo not shown),PFF0160c,enzyme activity,inhibitor,absorbance,530 nM
O=C(Nc1ccccc1)OCC(CN1CCCCC1)OC(=O)Nc1ccccc1 (stereo not shown),OPRK1,ligand displacement,,radioligand,1420 nM
CCc1ccccc1N=C1c2c(cccc2[N+](=O)[O-])C(=O)C1C(C)=O (stereo not shown),PFF0160c E182D,enzyme activity,inhibitor,absorbance,384 nM
Cc1nc(NC2Cc3cc(F)c(F)cc3C2)c2c(C(F)(F)F)noc2n1,PFF0160c,enzyme activity,inhibitor,absorbance,22 nM
CC(c1ccc(Cl)c(Cl)c1)c1nn2c(-c3ccccc3F)nnc2s1 (stereo not shown),PFF0160c,enzyme activity,inhibitor,absorbance,541 nM
O=S(=O)(O)c1nc2ccccc2[nH]1,"racE (Bacillus subtilis, UniProt P94556, N75A)",enzyme activity,inhibitor,absorbance,890000 nM
COc1ccc(C(=O)NCC(C)(C)c2nc(-c3ccc(Cl)c(O)c3)c(-c3ccncc3)[nH]2)cc1OCCN(C(C)C)C(C)C,PFF0160c,enzyme activity,inhibitor,absorbance,> 10000 nM
Cc1nc(NC2CCc3cc(Cl)ccc3C2)c2c(C)noc2n1 (stereo not shown),PFF0160c,enzyme activity,inhibitor,absorbance,120 nM
Cc1c(C2(c3cccc(C(F)(F)F)c3)CC2)c[nH]c1C(=O)NC(C)c1nc[nH]n1 (stereo not shown),PFF0160c,enzyme activity,inhibitor,absorbance,30000 nM
CCc1nc2nc(C)cc(Nc3ccc4c(c3)OCCO4)n2n1,PFF0160c E182D,enzyme activity,inhibitor,absorbance,> 10000 nM
Cc1noc2nc(C(F)(F)F)nc(Nc3ccc(S(F)(F)(F)(F)F)cc3)c12,PFF0160c,enzyme activity,inhibitor,absorbance,250 nM
CN(C)S(=O)(=O)c1ccc(Sc2ccccc2)c(C(=O)N2CCCC(C(N)=O)C2)c1 (stereo not shown),PFF0160c,enzyme activity,inhibitor,absorbance,3670 nM
Cc1c(Cc2ccc(C(F)(F)F)nc2)c[nH]c1C(=O)N[C@@H](C)C(N)=O,PFF0160c,enzyme activity,inhibitor,absorbance,> 100000 nM
COc1ccc(-n2ccnc2SCC(=O)Nc2cc(C)ccc2C)c(OC)c1,PFF0160c,enzyme activity,inhibitor,absorbance,324 nM
Cc1nc(Nc2ccc(S(F)(F)(F)(F)F)cc2)c2c(C(F)(F)F)noc2n1,PFF0160c,enzyme activity,inhibitor,absorbance,43 nM
Cc1cc(C(C)NC(=O)c2[nH]cc(Cc3ccc(C(F)(F)F)nc3)c2C)n[nH]1 (stereo not shown),PFF0160c,enzyme activity,inhibitor,absorbance,100 nM
Cc1cc(Nc2ccc(C)c(Cl)c2)n2nc(C(F)(F)F)nc2n1,PFF0160c,enzyme activity,inhibitor,absorbance,29.1 nM
